Screens deposited in PubChem by Johns Hopkins Ion Channel Center.
MrgX1 agonist: human MrgX1 receptor agonism, primary screen. Q96LB2. MrgX1-HEK293 cells, Fluo-4 calcium fluorescence, agonist mode; hits give high values. B-score at 10 µM. hit rate 0.44% among 310,000;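 active = calcium response B-score plate-corrected fluorescence ratio at least 3 library SD, with starting fluorescence B-score inside 5 SD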
Target sequence (Q96LB2 whole entry, looked up): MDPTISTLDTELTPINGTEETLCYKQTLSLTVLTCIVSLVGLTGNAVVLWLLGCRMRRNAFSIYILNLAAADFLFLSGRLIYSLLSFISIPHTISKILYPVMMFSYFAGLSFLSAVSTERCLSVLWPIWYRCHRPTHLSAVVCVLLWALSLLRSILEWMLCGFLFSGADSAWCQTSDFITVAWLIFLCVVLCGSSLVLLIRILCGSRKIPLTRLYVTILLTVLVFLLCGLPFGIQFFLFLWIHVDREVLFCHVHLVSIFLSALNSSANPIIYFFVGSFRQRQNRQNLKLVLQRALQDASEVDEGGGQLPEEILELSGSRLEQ
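Test system: Stable human MrgX1 HEK293 cell line | Schedule: Overnight plating before 1 h dye loading | Read-out basis: Baseline-normalised fluorescence change ratio, B-scored | Detection: Kinetic calcium dye fluorescence, Fluo-4 NW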
MrgX1 antagonist: human MrgX1 receptor antagonism, primary screen | AID 588676 | Q96LB2 | MRGX1-HEK293 calcium flux, Fluo-4, BAM8-22 antagonism; hits give low values | B-score at 10 µM | hit rate 1.3% among 310,000;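 active = calcium-response B-score plate-corrected more than 3 library SD below zero, starting fluorescence within 5 deviations, no agonist response on first addition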;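 also: peak minus trough fluorescence over baseline after final BAM8-22 challenge near maximal dose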
MrgX1 allo act: human MrgX1 positive allosteric modulation, primary screen; Q96LB2; MrgX1-HEK293, Fluo-4 calcium flux, FDSS; hits give high values; B-score at 10 µM; hit rate 0.63% among 310,000;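 active = plate-corrected calcium response at least 3 library SD above typical, normal starting fluorescence, not activating the receptor alone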;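 also: compound read alongside a low EC10 to EC30 dose of BAM8-22 agonist; peak minus trough fluorescence over baseline measured at the second addition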
RGS4 pot: RGS4 potentiation or activation; hit rate 0.92% among 310,000; AID 463111; HEK293 M3R/inducible RGS4, carbachol calcium flux Fluo4; hits give low values; B-score at 10 µM;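 active = B-score of the integrated calcium signal more than 4 SD below the library mean, with starting fluorescence not abnormally high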;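 also: negative B-score means reduced calcium response which marks RGS4 activation or potentiation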
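Assay system: HEK293 FlpIn-TREx cells, stable M3R, doxycycline-inducible RGS4 / Probe or stimulus: carbachol, ECmax concentration / Times: overnight RGS4 induction, 30 min dye load 37 °C, 20 min compound RT / Signal: kinetic calcium fluorescence imaging with Fluo4-AM dye, 2 µM / Measure: Agonist-evoked peak-minus-minimum fluorescence over baseline, integrated ratio, B score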
RGS4 inh: inhibitors of human RGS4. HEK293 M3R/RGS4 inducible, Fluo-4 calcium flux; hits give high values; triggered by carbachol at its EC20. B-score at 10 µM. hit rate 0.45% among 310,000. P49798. AID 463165;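 active = B-score, a plate-corrected calcium signal, over three deviations above library mean, with baseline fluorescence within five deviations of library mean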;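 also: RGS4 expression induced by doxycycline in cells with stable M3 receptor; B-score is computed from the integrated fluorescence ratio over baseline after carbachol; higher B-score means a larger calcium signal and so more RGS4 inhibition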
Target sequence (P49798 whole entry, looked up): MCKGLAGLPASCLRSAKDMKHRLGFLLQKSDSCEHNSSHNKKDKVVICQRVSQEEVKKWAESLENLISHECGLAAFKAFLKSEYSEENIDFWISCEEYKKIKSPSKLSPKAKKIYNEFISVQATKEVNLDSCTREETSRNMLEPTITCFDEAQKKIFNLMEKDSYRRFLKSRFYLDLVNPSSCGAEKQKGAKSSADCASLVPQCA
RGS4 act valid: confirmation of RGS4 activators | AID 602282 | shares compounds with RGS4 pot | inhibition, % at 10 µM | HEK293 M3R/RGS4 inducible, carbachol calcium flux Fluo4 | hit rate 89% among 1,100;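 active = inhibition above 3 SD of the buffer control wells, cut at about 41% in these data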;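 also: signal is the integrated peak-minus-minimum Fluo4 fluorescence over baseline ratio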
RGS4 act ctr: activity in cells without induced RGS4 expression. shares compounds with RGS4 pot. HEK293 M3R non-induced RGS4, Fluo4 calcium flux; after carbachol challenge at its EC90. inhibition, % at 10 µM. hit rate 82% among 1,100;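 active = inhibition exceeding 3 SD of buffer-only control wells, cut at about 26% in these data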;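 also: percent drop in integrated peak-minus-baseline over baseline Fluo4 ratio after carbachol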
* hit, by the source's call; i = inactive; . = not tested or not shown. Sampled rows, rich in hits. Any-hit rate of the full collection: about 3.5%.

SMILES | MrgX1 agonist | MrgX1 antagonist | MrgX1 allo act | RGS4 pot | RGS4 inh | RGS4 act valid | RGS4 act ctr
O=C(/C=C/c1ccc(Cl)cc1)N1CCN(c2ccc(Cl)cc2[N+](=O)[O-])CC1 | i | i | i | i | i | . | .
COc1ccc(C(CNC(=O)c2ccc(Cl)c(NC(=O)c3cccs3)c2)N2CCCC2)cc1 (configuration not stated) | i | i | i | -12* | i | 89* | 52*
O=C(CSc1ccc(Cl)cc1)Nc1cccc(-c2nc3ncccc3o2)c1 | i | i | i | -8.7* | i | 92* | 92*
O=C(NCc1ccc2c(c1)OCO2)C(=O)Nc1cc2c3c(c1)CC(=O)N3CCC2 | i | i | i | i | i | . | .
CCOc1ccc(CN(C)c2nc(-c3cccnc3)nc3ccccc23)cc1OC | i | i | i | -9.2* | i | 76* | 43*
CCOC(=O)c1c(NC(=O)c2cccc(N3C(=O)CCC3=O)c2)sc2c1CCN(CC)C2 | i | i | i | -9.8* | i | 90* | 44*
Cc1sc(N)nc1-c1ccc(Oc2ccccc2)cc1 | i | i | i | i | i | . | .
CCN(CC(=O)Nc1c(F)cccc1F)C(=O)c1cc(-c2cccs2)nn1-c1ccccc1 | i | i | i | -9.4* | i | 52* | 84*
CCc1ccccc1N(C(=O)c1snc(C(N)=O)c1N)C(C(=O)NCC1CCCO1)c1ccc(C)o1 (configuration not stated) | i | i | i | i | i | . | .
COc1ccc(CN(C(=O)Cn2nnc(-c3ccc(C)o3)n2)C(C(=O)NCC2CCCO2)c2ccco2)cc1 (configuration not stated) | i | i | i | i | i | . | .
OC1(CC#CCN2CCCCC2)c2ccccc2-c2ccccc21 | i | i | i | i | i | . | .
Cc1csc(NC(=O)c2sc3nc(-c4cccs4)ccc3c2N)n1 | 93* | i | i | -8.9* | i | 88* | 83*
CC1(C)CC(=O)C/C(=N\NC(=O)C2C3CCCCC32)C1 (configuration not stated) | i | i | i | i | i | . | .
CCOC(=O)c1ccc(Nc2cc(C)nc(C)c2C(=O)OCC)cc1 | i | i | i | -8.4* | i | 58* | 84*
Cc1ccc(CN2C(=O)N/C(=C\c3ccc(N4CCOCC4)cc3)C2=O)cc1 | i | i | i | i | i | . | .
Cc1ccc2cc(/C=N/NC(=O)c3ccc(F)cc3)c(Cl)nc2c1 | i | i | i | i | i | . | .
O=C(COC(=O)c1c(Cl)cccc1Cl)NCC1CCCO1 (configuration not stated) | i | i | i | i | i | . | .
C/C(=N\O)C(=O)Nc1ccccc1 | i | i | i | i | i | . | .
Cc1c(C(=O)N2CCN(c3ccccc3)CC2)sc2ncnc(N3CCN(c4ccccn4)CC3)c12 | i | i | i | -9.7* | i | 80* | 48*
Cc1nnc(SCc2cc([N+](=O)[O-])cc3c2OCOC3)[nH]c1=O | i | i | i | i | i | . | .
CNS(=O)(=O)c1cccc(C(=O)OCc2cc(Cl)cc3c2OCOC3)c1 | i | i | i | -8.6* | i | 0 | 0
COc1ccc(-c2csc(Nc3ccccc3)n2)cc1 | i | i | i | i | i | . | .
O=C1CCCC2=C1C(c1ccccc1)C1C(=O)c3ccccc3C1=N2 (configuration not stated) | i | i | i | i | i | . | .
COc1ccc(/C=C/c2ccc3cccc(O)c3n2)c(OC)c1OC | i | i | i | i | i | . | .
COC(C#CCCN(C)C)(c1ccccc1)c1ccccc1 | i | i | i | -8.4* | i | 92* | 96*
SMILES | MrgX1 agonist | MrgX1 antagonist | MrgX1 allo act | RGS4 pot | RGS4 inh | RGS4 act valid | RGS4 act ctr
CCN(CC(=O)Nc1ccccc1OC)C(=O)c1cc(-c2ccccc2)nn1-c1ccccc1 | i | i | i | -7.8* | i | 92* | 67*
COc1cccc(CN2CCN(C(c3ccccc3)c3ccccc3)CC2)c1O | i | i | i | -8.8* | i | 92* | 75*
Cc1ccc(OCC(=O)Nc2cccc(-c3nnc(-c4ccccc4)o3)c2)c(C)c1 | i | i | i | i | i | . | .
O=C(NCc1ccccn1)c1ccc(Cl)c(S(=O)(=O)N2CCCCCC2)c1 | i | i | i | i | i | . | .
Cc1ccc2nc(SCC(=O)O)nc(C)c2c1 | i | i | i | i | i | . | .
CC(CN1CCCCC1)OC(=O)C(C)(c1ccccc1)c1ccccc1 (configuration not stated) | i | i | i | -7.9* | i | 90* | 54*
COc1ccc(OC)c(/C=C/c2nc3ccccc3[nH]c2=O)c1 | i | i | i | -7.7* | i | 60* | 44*
COc1ccccc1NC(=O)Nc1nc(CC(=O)N2CCN(c3ccc(F)cc3)CC2)cs1 | i | i | i | -8.2* | i | 56* | 0
CCC1CN(C(=O)N2CCC(C(=O)NCc3cccc(OC)c3OC)CC2)c2cc(C)ccc2O1 (configuration not stated) | i | i | i | i | i | . | .
COc1ccccc1OCC(=O)Nc1cccc(-c2nnc(-c3ccco3)o2)c1 | i | i | i | -8.1* | i | 78* | 28*
CCCNC(=O)c1ccc(CN2CCOCC2)cc1 | i | i | i | i | i | . | .
O=C1CCCN1CCCNCC(=O)N1c2ccccc2Sc2ccccc21 | i | i | i | -9.4* | i | 85* | 55*
CCCc1nc2ccccc2c(C(=O)OCC(=O)N2CCc3ccccc32)c1CC | i | i | i | -8.6* | i | 84* | 84*
Cc1ccc(C)c(-c2cc(C(=O)Nc3nccs3)c3ccccc3n2)c1 | i | i | i | -7.7* | i | 68* | 0
CN(C)CCCNC(=O)c1ccc(-c2nc(-c3ccc(Cl)cc3)cs2)cc1 | i | i | i | -8.2* | i | 96* | 98*
C=C(C)CSc1nc2sc3c(c2c(=O)n1C1CCCCC1)CCN(C)C3 | i | i | i | -7.8* | i | 93* | 86*
CCCCOc1ccccc1Cn1c(=O)oc2ccc(C)cc21 | i | i | i | -7.7* | i | 92* | 91*
CC(C)(C)OC(=O)CC1(C#N)c2ccccc2C(Br)=CN1C(=O)c1ccccc1 (configuration not stated) | i | i | i | i | i | . | .
